This passage reports IC50 and inhibition results from ChEMBL document CHEMBL1158375, “Design and synthesis of new N-(fluorenyl-9-methoxycarbonyl) (Fmoc)-dipeptides as anti-inflammatory agents” (Eur J Med Chem, 2009).

Bounds are passed on as bounds.

Details in all cases: Neutrophil
Test [1] is described as follows: Antiinflammatory activity in fMLP/cytochalasin B-stimulated human neutrophils assessed as inhibition of superoxide anion generation after 5 mins. The test is classed as functional, cell-based. A digest of the protocol:
(§1)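 Donor neutrophils isolated by dextran sedimentation, Ficoll Hypaque and hypotonic lysis, kept in Ca2+-free HBSS pH 7.4 at 4 °C. Cells given 0.5 mg/mL ferricytochrome c and 1 mM Ca2+, 2 min at 37 °C, drug 5 min, CB 1 μg/mL 3 min, then 100 nM fMLP for 10 min. SOD-inhibitable cytochrome c reduction. IC50 or % inhibition at 10 μg/mL; mean ± S.E.M., n = 3-4.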

A short description of test [2]: Antiinflammatory activity in fMLP/cytochalasin B-stimulated human neutrophils assessed as inhibition of elastase release at 10 ug/ml after 5 mins. The format is functional. A digest of the protocol: (§2)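 Neutrophils from healthy donor blood (dextran sedimentation, Ficoll Hypaque, hypotonic erythrocyte lysis; >98% viable), held in Ca2+-free HBSS pH 7.4 at 4 °C. 5 × 10⁵ cells/mL with 100 μM MeO-Suc-Ala-Ala-Pro-Val-p-nitroanilide, 2 min at 37 °C, drug 5 min, then 100 nM fMLP + 0.5 μg/mL CB. A405 followed continuously; percent of initial rate versus drug-free control. IC50 or % inhibition at 10 μg/mL; mean ± S.E.M., n = 3-4.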

Test [3] can be described thus: Antiinflammatory activity in fMLP/cytochalasin B-stimulated human neutrophils assessed as inhibition of elastase release after 5 mins. The format is functional, cell-based. The essentials:
as §2

Test [4] can be described thus: Antiinflammatory activity in fMLP/cytochalasin B-stimulated human neutrophils assessed as inhibition of superoxide anion generation at 10 ug/ml after 5 mins. The format is functional. A digest of the protocol:
as §1

For `O=C(N[C@@H](Cc1c[nH]c2ccccc12)C(=O)O)OCC1c2ccccc2-c2ccccc21`, the IC50 in test [1] was determined as 3.3 µM. The inhibition at 10 µg/mL in test [2] is 45.4%.

Turning to `O=C(N[C@@H](Cc1ccccc1)C(=O)O)OCC1c2ccccc2-c2ccccc21`, the figures for the 50% inhibitory concentration (IC50) in test [1] and in test [3] were 14.1 µM and 14.2 µM, respectively.

For `CC(=O)OC[C@@H](Cc1ccccc1)NC(=O)[C@H](Cc1ccc(O)cc1)NC(=O)OCC1c2ccccc2-c2ccccc21`, the inhibition at 10 µg/mL in test [4] was 8%. The IC50 in test [3] is 6.5 µM.

Consider `CC(=O)OC[C@H](Cc1ccccc1)NC(=O)[C@H](Cc1ccccc1)NC(=O)OCC1c2ccccc2-c2ccccc21`, for which the inhibition at 10 µg/mL was 2.8% in test [4] and 39.5% in test [2].

In the case of `CC(=O)OC[C@H](Cc1ccccc1)NC(=O)[C@H](Cc1ccc(O)cc1)NC(=O)OCC1c2ccccc2-c2ccccc21`, the figures for the inhibition at 10 µg/mL in test [4] and in test [2] were -0.5% and 22.8%, respectively.

As for `CC(=O)OC[C@H](Cc1ccccc1)NC(=O)[C@@H](NC(=O)OCC1c2ccccc2-c2ccccc21)C(C)C`, the values for the inhibition at 10 µg/mL in test [4] and in test [2] were -6.3% and 27.7%, respectively.

As to `CC(=O)OC[C@@H](Cc1ccccc1)NC(=O)[C@H](Cc1c[nH]c2ccccc12)NC(=O)OCC1c2ccccc2-c2ccccc21`, the inhibition at 10 µg/mL in test [4] was 18.6%. Further, the IC50 in test [3] turned out to be 1.7 µM.

With `CC(=O)OC[C@H](Cc1ccccc1)NC(=O)[C@H](Cc1c[nH]c2ccccc12)NC(=O)OCC1c2ccccc2-c2ccccc21`, the inhibition at 10 µg/mL in test [4] came to 24.5%. In test [3], the 50% inhibitory concentration (IC50) worked out at 5.5 µM.

For `CC(=O)OC[C@H](Cc1ccccc1)NC(=O)[C@@H](N)Cc1ccc(O)cc1`, the inhibition at 10 µg/mL in test [4] is -0.5%; in test [2], 22.8%.

`CC(=O)OC[C@H](Cc1ccccc1)NC(=O)[C@H](Cc1ccccc1)NC(=O)OCc1ccccc1`: the inhibition at 10 µg/mL in test [4] came to 39.3%; in test [2], 27.2%.

For the compound `CC[C@H](C)[C@H](NC(=O)OCC1c2ccccc2-c2ccccc21)C(=O)N[C@@H](COC(C)=O)Cc1ccccc1`, the inhibition at 10 µg/mL in test [4] was 6%; in test [2], 22.5%.

With `CC(=O)OC[C@@H](Cc1ccccc1)NC(=O)[C@@H](NC(=O)OCC1c2ccccc2-c2ccccc21)C(C)C`, the inhibition at 10 µg/mL in test [4] was -2.3%; in test [2] it was 34.6%.

In the case of `CC(=O)OC[C@@H](Cc1ccccc1)NC(=O)[C@H](Cc1ccccc1)NC(=O)OCc1ccccc1`, the inhibition at 10 µg/mL was 40.9% in test [4] and 35.4% in test [2].

In the case of `CC(=O)OC[C@H](Cc1ccccc1)NC(=O)[C@H](Cc1cn(C(c2ccccc2)(c2ccccc2)c2ccccc2)cn1)NC(=O)OCC1c2ccccc2-c2ccccc21`, the inhibition at 10 µg/mL in test [4] came to 9.5%; in test [2] it was 32%.

On to `CC(=O)OC[C@H](Cc1ccccc1)NC(=O)[C@H](Cc1ccc(OC(C)(C)C)cc1)NC(=O)OCC1c2ccccc2-c2ccccc21`, for which the inhibition at 10 µg/mL in test [4] came out at 25.9%. Besides, in test [3], the IC50 was 0.8 µM.

On to `CC(=O)OC[C@@H](Cc1ccccc1)NC(=O)[C@H](Cc1ccccc1)NC(=O)OCC1c2ccccc2-c2ccccc21`, for which, in test [4], the inhibition at 10 µg/mL was 31.3%. For the same compound, the IC50 in test [3] was found to be 12.9 µM.

On to `CC(=O)OC[C@@H](Cc1ccccc1)NC(=O)[C@H](Cc1ccc2ccccc2c1)NC(=O)OCC1c2ccccc2-c2ccccc21`, for which the inhibition at 10 µg/mL in test [4] worked out at 2.1%. Moreover, in test [3], the half-maximal inhibitory concentration (IC50) came out at 14.5 µM.

With `CC(=O)OC[C@H](Cc1ccccc1)NC(=O)[C@H](Cc1ccc2ccccc2c1)NC(=O)OCC1c2ccccc2-c2ccccc21`, the figures for the inhibition at 10 µg/mL in test [4] and in test [2] were 5% and 37.8%, respectively.

For `CC(=O)OC[C@@H](Cc1ccccc1)NC(=O)[C@H](Cc1ccc(OC(C)(C)C)cc1)NC(=O)OCC1c2ccccc2-c2ccccc21`, the inhibition at 10 µg/mL in test [4] turned out to be 22.3%; in test [2], 31.9%.

Take `CC(=O)OC[C@@H](Cc1ccccc1)NC(=O)[C@H](Cc1cn(C(c2ccccc2)(c2ccccc2)c2ccccc2)cn1)NC(=O)OCC1c2ccccc2-c2ccccc21`: the inhibition at 10 µg/mL is 6.6% in test [4] and -2.9% in test [2].

Turning to `CC(=O)OC[C@@H](Cc1ccccc1)NC(=O)[C@@H](N)Cc1ccccc1`, the concentration for half-maximal inhibition (IC50) in test [1] and in test [3] was more than 20 µM in each case.

`CC(=O)OC[C@@H](Cc1ccccc1)NC(=O)[C@H](Cc1ccccc1)NC(=O)OC(C)(C)C`: the figures for the inhibition at 10 µg/mL in test [4] and in test [2] were 4.7% and 11%, respectively.

`CC(C)(C)Oc1ccc(C[C@H](NC(=O)OCC2c3ccccc3-c3ccccc32)C(=O)O)cc1`: the values for the concentration for half-maximal inhibition (IC50) in test [1] and in test [3] were 5.5 µM and 5.6 µM, respectively.

As for `CC(=O)OC[C@H](Cc1ccccc1)NC(=O)[C@@H](N)Cc1ccccc1`, the IC50 in test [1] and in test [3] was more than 20 µM throughout.

For `CC(C)[C@H](NC(=O)OCC1c2ccccc2-c2ccccc21)C(=O)O`, the inhibition at 10 µg/mL was found to be 29.4% in test [4] and 14.5% in test [2].

Consider `CC[C@H](C)[C@H](NC(=O)OCC1c2ccccc2-c2ccccc21)C(=O)O`, for which, in test [1], the IC50 was found to be 12.8 µM. Also, in test [2], the inhibition at 10 µg/mL is 39.8%.

Consider `O=C(N[C@@H](Cc1ccc(O)cc1)C(=O)O)OCC1c2ccccc2-c2ccccc21`, for which the IC50 in test [1] amounted to 2.4 µM; in test [3], 2.9 µM.

On to `CC[C@H](C)[C@H](NC(=O)OCC1c2ccccc2-c2ccccc21)C(=O)N[C@H](COC(C)=O)Cc1ccccc1`, for which the inhibition at 10 µg/mL in test [4] turned out to be 2.2%; in test [2], 25.8%.

With `CC(=O)OC[C@H](Cc1ccccc1)NC(=O)[C@H](Cc1ccccc1)NC(=O)OC(C)(C)C`, the inhibition at 10 µg/mL worked out at 42.1% in test [4] and 18.9% in test [2].

Turning to `CC(=O)OC[C@@H](Cc1ccccc1)NC(=O)[C@@H](N)Cc1ccc(O)cc1`, in test [4], the inhibition at 10 µg/mL came out at 8%. In addition, the IC50 in test [3] was found to be 3.7 µM.

For the compound `c1ccc2c(c1)[I+]c1ccccc1-2` [DIPHENYLENEIODONIUM], the IC50 in test [1] amounted to 0.7 µM.

Usually IC50 stands for the midpoint of a concentration-inhibition curve. In general, inhibition refers to the drop in the measured response relative to a control, in per cent.
